Results from different studies.
In brackets after ≈: the same amount, converted by molar mass.

| Compound | target or system | test | test system | conditions | endpoint | result |
| --- | --- | --- | --- | --- | --- | --- |
| Cc1ccc(CCNc2cc(-c3ccccn3)nc3nncn23)cc1 | Mycobacterium tuberculosis | microbial growth | H37RV |  | MIC | 0.26 µM (≈ 0.0859 µg/mL) |
| COCCNC(=O)c1sc2nc(-c3ccc(OC)cc3)cc(C(F)(F)F)c2c1N | HepG2 | cell growth or viability |  | 72 h | IC50 | > 100 µM |
| COCCC(c1cccnc1)n1c(=S)[nH]c2ccc(Cl)cc2c1=O (stereo not drawn) | Mycobacterium tuberculosis | microbial growth | H37RV |  | MIC90 | > 100 µM |
| COC1CN(C(=O)c2sc3ncccc3c2N)C1 | HepG2 | cell growth or viability |  | 72 h | IC50 | > 100 µM |
| CN(C)CCC(c1cccnc1)n1c(=S)[nH]c2ccc(Cl)cc2c1=O (stereo not drawn) | Mycobacterium tuberculosis | microbial growth | H37RV |  | MIC90 | > 100 µM |
| Cc1cccc(NC(=O)c2sc3nc(-c4ccco4)cc(C(F)(F)F)c3c2N)c1C | HepG2 | cell growth or viability |  | 72 h | IC50 | > 100 µM |
| O=c1c2nc(Cl)ccc2[nH]c(=S)n1Cc1cccnc1 | Mycobacterium tuberculosis | microbial growth | H37RV |  | MIC90 | > 100 µM |
| c1ccc(CCOc2cc(-c3ccccn3)nc3nncn23)cc1 | Mycobacterium tuberculosis | microbial growth | H37RV |  | MIC | > 100 µM |
| CCN(CC)C(=O)c1sc2ncccc2c1N | HepG2 | cell growth or viability |  | 72 h | IC50 | > 100 µM |
| CCCCN(CCCC)C(=N)CC(O)c1cc2c(F)cc(F)cc2c2cc(C(F)(F)F)ccc12 (stereo not drawn) | HepG2 | cell growth or viability, neutral red |  | 24 h | IC50 | 16.6 µM |
| CC(C)C(=O)OCc1cc2[nH]c(=S)n(Cc3cncc(C(N)=S)c3)c(=O)c2cc1Cl | Mycobacterium tuberculosis | microbial growth | H37RV |  | MIC90 | 18 µM (≈ 8.33 µg/mL) |
| COc1ccc(-c2cc(C(F)(F)F)c3c(N)c(C(=O)Nc4ccc(C)cc4C)sc3n2)cc1 | HepG2 | cell growth or viability |  | 72 h | IC50 | > 100 µM |
| Cc1cc(F)cc(C)c1NC(=N)CC(O)c1cc2c(F)cc(F)cc2c2cc(C(F)(F)F)ccc12 (stereo not drawn) | HepG2 | cell growth or viability, neutral red |  | 24 h | IC50 | 6.3 µM |
| Nc1c(C(=O)NCc2ccccc2)sc2nc(-c3ccccc3)ccc12 | HepG2 | cell growth or viability |  | 72 h | IC50 | > 100 µM |
| N=C(CC(O)c1cc2c(F)cc(F)cc2c2cc(C(F)(F)F)ccc12)Nc1cccc(F)c1 (stereo not drawn) | HepG2 | cell growth or viability, neutral red |  | 24 h | IC50 | 11.4 µM |
| Cc1nnc2nc(-c3ccccn3)cc(NCCc3ccc(Cl)cc3)n12 | Mycobacterium tuberculosis | microbial growth | H37RV | 5 days | MIC | 17 to 50 µM (≈ 6.2 to 18.2 µg/mL) |
| Nc1c(C(=O)N2CCCC2)sc2nc(-c3ccc4c(c3)OCO4)cc(C(F)(F)F)c12 | HepG2 | cell growth or viability |  | 72 h | IC50 | > 100 µM |
| N#Cc1cc2[nH]c(=S)n(Cc3cccnc3)c(=O)c2cc1Cl | Mycobacterium tuberculosis | microbial growth | H37RV |  | MIC90 | > 100 µM |
| N#Cc1ccc(NC(=N)CC(O)c2cc3c(F)cc(F)cc3c3cc(C(F)(F)F)ccc23)cc1 (stereo not drawn) | HepG2 | cell growth or viability, neutral red |  | 24 h | IC50 | > 25 µM |
| O=c1[nH]c2cc(CO)c(Cl)cc2c(=O)n1Cc1cncnc1 | Mycobacterium tuberculosis | microbial growth | H37RV |  | MIC90 | 34.5 µM (≈ 11 µg/mL) |
| O=c1c2ccccc2[se]n1-c1ccccc1 | Trypanosoma cruzi | parasite growth | Vero | 72 h, intracellular, amastigote | EC50 | 3.72 µM |
| O=c1c2cc(Cl)ccc2[nH]c(=S)n1Cc1ccc(-c2nnn[nH]2)nc1 | Mycobacterium tuberculosis | microbial growth | H37RV |  | MIC90 | 87.4 µM (≈ 32.5 µg/mL) |
| N=C(CC(O)c1cc2c(F)cc(F)cc2c2cc(C(F)(F)F)ccc12)Nc1ccc(Br)c(F)c1 (stereo not drawn) | HepG2 | cell growth or viability, neutral red |  | 24 h | IC50 | 28.2 µM |
| COc1ccc(CCNc2cc(-c3ccccn3)nc3cc(Br)nn23)cc1 | Mycobacterium tuberculosis | microbial growth | H37RV |  | MIC | 23 µM (≈ 9.76 µg/mL) |
| COc1ccc(-c2cc(C(F)(F)F)c3c(N)c(C(=O)NC(C)C4CCCCC4)sc3n2)cc1 (stereo not drawn) | HepG2 | cell growth or viability |  | 72 h | IC50 | > 100 µM |
| NC(=S)c1ccc(Cn2c(=S)[nH]c3ccc(Cl)cc3c2=O)cn1 | Mycobacterium tuberculosis | microbial growth | H37RV |  | MIC90 | > 100 µM |
| CCCc1ccc(CNc2cc(-c3ccccn3)nc3nncn23)cc1 | Mycobacterium tuberculosis | microbial growth | H37RV |  | MIC | > 100 µM |
